Each structure is given as a SMILES string. ≈ marks a conversion by molar mass, not a printed value.

Holding throughout (format): functional, organism-based
Experiment [1] has as its system Saccharomyces cerevisiae. Nature of the experiment: Growth inhibition of RAD52/topoisomerase 1 deficient Saccharomyces cerevisiae RS321N harbouring plasmid containing human topoisomerase 1 in galactose medium after 48 hrs. Summed up:
(§1)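 Strains: RS321N (rad52 top1) carrying a single-copy plasmid with human TOP1 under the GAL1 promoter; RS321NYCp50 (vector control, tested in galactose); RS322N (rad52). Cells diluted to OD600 0.01 in synthetic minimal medium with glucose or galactose. Compounds added in DMSO (final <1%). Incubated 48 h at 30 °C in a humidified chamber. Read as background-subtracted OD595. Growth decrease relative to drug-free wells, from concentration-response, gave IC50.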

Experiment [2] deals with Saccharomyces cerevisiae. Nature of the experiment: Growth inhibition of RAD52/topoisomerase 1 deficient Saccharomyces cerevisiae RS321N harbouring plasmid containing human topoisomerase 1 in glucose medium after 48 hrs. Summed up: as §1
Experiment [3] relates to Saccharomyces cerevisiae. Put plainly: Growth inhibition of Saccharomyces cerevisiae RS321N containing YCp50 vector plasmid after 48 hrs. In outline:
as §1

Experiment [4] has as its system Saccharomyces cerevisiae. Put plainly: Growth inhibition of RAD52 deficient Saccharomyces cerevisiae RS322 carrying pRAD52 in galactose medium after 48 hrs.
In experiment [5] the test system is Saccharomyces cerevisiae. Nature of the experiment: Growth inhibition of RAD52 deficient Saccharomyces cerevisiae RS322 carrying pRAD52 in glucose medium after 48 hrs.
The test system of experiment [6] is Saccharomyces cerevisiae. Nature of the experiment: Growth inhibition of Saccharomyces cerevisiae expressing wild type erg6 in glucose medium after 48 hrs.
Experiment [7] deals with Saccharomyces cerevisiae. Put plainly: Growth inhibition of RAD52/topoisomerase-1 deficient Saccharomyces cerevisiae RS321 in glucose medium after 48 hrs. In outline:
as §1

In experiment [8] the test system is Saccharomyces cerevisiae. Put plainly: Growth inhibition of RAD52 deficient Saccharomyces cerevisiae RS322 in glucose medium after 48 hrs. Summed up:
as §1

By IC50 is commonly meant the concentration that inhibits the measured activity by half. As to `CC[C@@]1(O)C(=O)OCc2c1cc1n(c2=O)Cc2cc3c(CN(C)C)c(O)ccc3nc2-1` [TOPOTECAN], the values for the IC50 in experiment [1] and in experiment [2] were 9.9 µg/mL (≈ 23.5 µM) and greater than 100 µg/mL, respectively.
`CC[C@@]1(O)C(=O)OCc2c1cc1n(c2=O)Cc2cc3ccccc3nc2-1` [CAMPTOTHECIN]: the IC50 is 0.014 µg/mL (≈ 0.0402 µM) in experiment [1]; 0.16 µg/mL (≈ 0.459 µM) in experiment [3]; greater than 100 µg/mL in experiment [2]; 0.18 µg/mL (≈ 0.517 µM) in experiment [4]; greater than 100 µg/mL in experiment [5]; greater than 100 µg/mL in experiment [6]. For the same compound, the results for the IC50 in experiment [7] and in experiment [8] were greater than 100 µg/mL and 0.06 µg/mL (≈ 0.172 µM), respectively.
